Assay results from ChEMBL document CHEMBL2146441, “2,6-Disubstituted imidazo[2,1-b][1,3,4]thiadiazoles: search for anticancer agents” (2012).

Tests used:
Assay type in all cases: functional
NCI-H322M [1] = assay: Cytotoxicity against human NCI-H322M cells assessed as cell growth at 10^-5 M after 48 hrs by SRB assay; conditions: read-out: Activity
NCI-H460 = assay: Cytotoxicity against human NCI-H460 cells assessed as cell growth at 10^-5 M after 48 hrs by SRB assay; conditions: NCI-H460, 48 h, read-out: Activity
SF-539 = assay: Cytotoxicity against human SF539 cells assessed as cell growth at 10^-5 M after 48 hrs by SRB assay; conditions: SF-539, 48 h, read-out: Activity
SNB-19 [2] = assay: Cytotoxicity against human SNB19 cells assessed as cell growth at 10^-5 M after 48 hrs by SRB assay; conditions: SNB-19, 48 h, read-out: Activity
MDA-MB-435 [3] = assay: Cytotoxicity against human MDA-MB-435 cells assessed as cell growth at 10^-5 M after 48 hrs by SRB assay; conditions: MDA-MB-435, 48 h, read-out: Activity
PC-3 = assay: Cytotoxicity against human PC3 cells assessed as cell growth at 10^-5 M after 48 hrs by SRB assay; conditions: PC-3, 48 h, read-out: Activity
M14 = assay: Growth inhibition of human M14 cells after 48 hrs by SRB assay; conditions: M14, 48 h
How it was run: (§1)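 Adherent NCI-60 lines grown in RPMI 1640 with 5% FBS, seeded at 5000–40,000 cells/well, and preincubated 24 h at 37 °C, 5% CO2. Compound, stocked in DMSO, given either once at 10^-5 M or at five 10-fold dilutions for 48 h. Cells fixed with cold TCA (final 10%), stained with 0.4% SRB, and read at 515 nm. GI50 taken as 50% reduction in net protein increase versus time-zero and control plates.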

UACC-62 = assay: Growth inhibition of human UACC62 cells after 48 hrs by SRB assay; conditions: UACC-62, 48 h; for CC50: read-out: LC50 (the source's name); how it was run: as §1
A498 = assay: Growth inhibition of human A498 cells after 48 hrs by SRB assay; conditions: A498, 48 h
How it was run: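 Same 48 h NCI-60 five-dose SRB protocol. Adherent lines were fixed with cold TCA at 10% final; suspension lines such as CCRF-CEM were fixed with 16% final TCA. Stain was 0.4% SRB in 1% acetic acid for 10 min, solubilized in 10 mM Tris base and read at 515 nm. GI50 came from log concentration–growth curves, solving [(Ti−Tz)/(C−Tz)]×100 = 50.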

SN12C = assay: Growth inhibition of human SN12C cells after 48 hrs by SRB assay; conditions: for CC50: read-out: LC50 (the source's name); how it was run: as §1
MDA-MB-468 = assay: Cytotoxicity against human MDA-MB-468 cells assessed as cell growth at 10^-5 M after 48 hrs by SRB assay; conditions: MDA-MB-468, 48 h, read-out: Activity
[4] = Cytotoxicity against human […] cells assessed as cell growth at 10^-7 M after 48 hrs by SRB assay; conditions: 48 h, read-out: Activity
COLO = assay: Cytotoxicity against human COLO […] cells assessed as cell growth at 10^-7 M after 48 hrs by SRB assay; conditions: read-out: Activity
How it was run: (§2)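 NCI-60 screen: lines kept in RPMI 1640 with 5% FBS, seeded at 5000–40,000 cells/well by doubling time, preincubated 24 h at 37 °C in 5% CO2. Time-zero plates TCA-fixed at drug addition. DMSO stocks diluted in medium, 48 h exposure. Fixation in cold TCA (final 10% adherent, 16% suspension), 0.4% SRB stain, solubilised in 10 mM Tris base, A515. Percent growth computed against control and time-zero.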

SNB-19 [5] = assay: Cytotoxicity against human SNB19 cells assessed as cell growth at 10^-7 M after 48 hrs by SRB assay; conditions: SNB-19, 48 h, read-out: Activity
HL-60 [6] = assay: Cytotoxicity against human HL60 cells assessed as cell growth at 10^-4 M after 48 hrs by SRB assay; conditions: HL-60, 48 h, read-out: Activity
How it was run: (§3)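 NCI-60 five-dose screen. Cells were grown in RPMI 1640 with 5% FBS and seeded at 5000–40,000 cells/well according to doubling time. They were pre-incubated 24 h at 37 °C in 5% CO₂, and time-zero (Tz) plates were TCA-fixed at drug addition. Five 10-fold dilutions of DMSO stock were applied for 48 h. Read-out was SRB staining, 515 nm absorbance, with percent growth calculated versus Tz and untreated control.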

SR = assay: Cytotoxicity against human SR cells assessed as cell growth at 10^-4 M after 48 hrs by SRB assay; conditions: read-out: Activity
IGROV-1 = assay: Cytotoxicity against human IGROV1 cells assessed as cell growth at 10^-4 M after 48 hrs by SRB assay; conditions: IGROV-1, 48 h, read-out: Activity; how it was run: as §3
TK-10 [7] = assay: Cytotoxicity against human TK10 cells assessed as cell growth at 10^-4 M after 48 hrs by SRB assay; conditions: TK-10, 48 h, read-out: Activity
BT-549 [8] = assay: Cytotoxicity against human BT549 cells assessed as cell growth at 10^-4 M after 48 hrs by SRB assay; conditions: BT-549, 48 h, read-out: Activity; how it was run: as §2
OVCAR-4 = assay: Cytotoxicity against human OVCAR4 cells assessed as cell growth at 10^-7 M after 48 hrs by SRB assay; conditions: OVCAR-4, 48 h, read-out: Activity
SNB-19 [9] = assay: Cytotoxicity against human SNB19 cells assessed as cell growth at 10^-8 M after 48 hrs by SRB assay; conditions: SNB-19, 48 h, read-out: Activity
OVCAR-8 = assay: Cytotoxicity against human OVCAR8 cells assessed as cell growth at 10^-8 M after 48 hrs by SRB assay; conditions: OVCAR-8, 48 h, read-out: Activity
TK-10 [10] = assay: Cytotoxicity against human TK10 cells assessed as cell growth at 10^-8 M after 48 hrs by SRB assay; conditions: TK-10, 48 h, read-out: Activity
BT-549 [11] = assay: Cytotoxicity against human BT549 cells assessed as cell growth at 10^-8 M after 48 hrs by SRB assay; conditions: BT-549, 48 h, read-out: Activity; how it was run: as §2
HL-60 [12] = assay: Cytotoxicity against human HL60 cells assessed as cell growth at 10^-6 M after 48 hrs by SRB assay; conditions: HL-60, 48 h, read-out: Activity; how it was run: as §3
EKVX = assay: Cytotoxicity against human EKVX cells assessed as cell growth at 10^-6 M after 48 hrs by SRB assay; conditions: read-out: Activity; how it was run: as §2
NCI-H322M [13] = assay: Cytotoxicity against human NCI-H322M cells assessed as cell growth at 10^-6 M after 48 hrs by SRB assay; conditions: read-out: Activity
Malme-3M = assay: Cytotoxicity against human MALME-3M cells assessed as cell growth at 10^-6 M after 48 hrs by SRB assay; conditions: read-out: Activity
MDA-MB-435 [14] = assay: Cytotoxicity against human MDA-MB-435 cells assessed as cell growth at 10^-6 M after 48 hrs by SRB assay; conditions: MDA-MB-435, 48 h, read-out: Activity
[15] = Cytotoxicity against human NCI-ADR-RES cells assessed as cell growth at 10^-6 M after 48 hrs by SRB assay; conditions: read-out: Activity
ACHN = assay: Cytotoxicity against human ACHN cells assessed as cell growth at 10^-6 M after 48 hrs by SRB assay; conditions: read-out: Activity; how it was run: as §2

SMILES: COc1ccc(-c2nn3cc(-c4ccc(O)cc4O)nc3s2)cc1
- growth at 10 µM (NCI-H322M [1]): 23%
- growth at 10 µM (NCI-H460): -6%
- growth at 10 µM (SF-539): -82%
- growth at 10 µM (SNB-19 [2]): 22%
- growth at 10 µM (MDA-MB-435 [3]): 14%
- growth at 10 µM (PC-3): 14%
- GI50 (M14): 3.68 µM
- LC50 (concentration killing 50% of cells) (M14): > 100 µM
- TGI (M14): 18.1 µM
- GI50 (UACC-62): 3.47 µM
- TGI (UACC-62): 17.7 µM
- CC50 (UACC-62): 59.4 µM
- GI50 (A498): 0.365 µM
- LC50 (concentration giving 50% net cell kill) (A498): > 100 µM
- TGI (A498): 2.56 µM
- GI50 (SN12C): 2.58 µM
- TGI (SN12C): > 100 µM
- CC50 (SN12C): > 100 µM
- growth at 10 µM (MDA-MB-468): 9%
- growth at 0.1 µM [4]: 95%
- growth at 0.1 µM (COLO): 106%
- growth at 0.1 µM (SNB-19 [5]): 92%
- growth at 100 µM (HL-60 [6]): -25%
- growth at 100 µM (SR): -35%
- growth at 100 µM (IGROV-1): -7%
- growth at 100 µM (TK-10 [7]): -21%
- growth at 100 µM (BT-549 [8]): -15%
- growth at 0.1 µM (OVCAR-4): 88%
- growth at 0.01 µM (SNB-19 [9]): 93%
- growth at 0.01 µM (OVCAR-8): 102%
- growth at 0.01 µM (TK-10 [10]): 92%
- growth at 0.01 µM (BT-549 [11]): 94%
- growth at 1 µM (HL-60 [12]): 74%
- growth at 1 µM (EKVX): 65%
- growth at 1 µM (NCI-H322M [13]): 77%
- growth at 1 µM (Malme-3M): 61%
- growth at 1 µM (MDA-MB-435 [14]): 76%
- growth at 1 µM [15]: 81%
- growth at 1 µM (ACHN): 100%

SMILES: COc1ccc(-c2nn3cc(-c4cccc(N)c4)nc3s2)cc1
- growth at 10 µM (NCI-H322M [1]): 44%
- growth at 10 µM (NCI-H460): 26%
- growth at 10 µM (SF-539): -11%
- growth at 10 µM (SNB-19 [2]): 54%
- growth at 10 µM (MDA-MB-435 [3]): 11%
- growth at 10 µM (PC-3): 10%
- GI50 (M14): 5.48 µM
- LC50 (concentration killing 50% of cells) (M14): 90.1 µM
- TGI (M14): 24.5 µM
- GI50 (UACC-62): 2.92 µM
- TGI (UACC-62): 24.4 µM
- CC50 (UACC-62): > 100 µM
- GI50 (A498): 1.11 µM
- LC50 (concentration giving 50% net cell kill) (A498): 45.2 µM
- TGI (A498): 5.73 µM
- GI50 (SN12C): 4.18 µM
- TGI (SN12C): > 100 µM
- CC50 (SN12C): > 100 µM
- growth at 10 µM (MDA-MB-468): -2%
- growth at 0.1 µM [4]: 83%
- growth at 0.1 µM (COLO): 101%
- growth at 0.1 µM (SNB-19 [5]): 90%
- growth at 100 µM (HL-60 [6]): -14%
- growth at 100 µM (SR): 23%
- growth at 100 µM (IGROV-1): -18%
- growth at 100 µM (TK-10 [7]): -30%
- growth at 100 µM (BT-549 [8]): -25%
- growth at 0.1 µM (OVCAR-4): 92%
- growth at 0.01 µM (SNB-19 [9]): 96%
- growth at 0.01 µM (OVCAR-8): 104%
- growth at 0.01 µM (TK-10 [10]): 125%
- growth at 0.01 µM (BT-549 [11]): 102%
- growth at 1 µM (HL-60 [12]): 60%
- growth at 1 µM (EKVX): 50%
- growth at 1 µM (NCI-H322M [13]): 86%
- growth at 1 µM (Malme-3M): 71%
- growth at 1 µM (MDA-MB-435 [14]): 77%
- growth at 1 µM [15]: 85%
- growth at 1 µM (ACHN): 93%
